Results gathered from unrelated publications.
Each line is one published result; the experiments were not run side by side.
Observed: cell growth or viability

Structure (SMILES)	cell line	method	concentration	time	quantity	result
CC(C)(C)c1cnc(CSc2cnc(NC(=O)C3CCN(CCCCCCCCSc4cccc5c4CN(C4CCC(=O)NC4=O)C5=O)CC3)s2)o1 (stereo not drawn)	HuT78	trypan blue	1 µM	48 h	viability	10.5%
CCN(CCO)CCCC(C)Nc1ccnc2cc(Cl)ccc12 (stereo not drawn)	SH-SY5Y	resazurin			IC50	> 50000 nM
C#Cc1nc(C2=C(C)C(O)CC2)cs1 (stereo not drawn)	HT-1080				CC50	960 nM
Nc1ccc(/C=C/C(=O)NCc2cc3cc(-c4ccc(C(=O)N5CCC(F)(F)CC5)cc4)cc(-c4ccc(F)cc4)c3o2)cn1	Pan02	CCK-8		72 h	IC50	1640 nM
COc1cc2c3c(n(CCCNCCO)c(=O)c2cc1OC)-c1nc2c(cc1C3=O)OCO2	SK-N-MC	MTS		72 h	IC50	173 nM
C[C@H]1[C@H](OC(=O)CCC(=O)O)O[C@@H]2O[C@@]3(C)CC[C@H]4[C@H](C)CC[C@@H]1[C@@]24OO3	SH-SY5Y	resazurin			IC50	4600 nM
CC(C)(C)c1cnc(CSc2cnc(NC(=O)C3CCN(CCCCCSc4cccc5c4CN(C4CCC(=O)NC4=O)C5=O)CC3)s2)o1 (stereo not drawn)	HuT78	trypan blue	0.5 µM	48 h	viability	13.4%
COc1cc2c3c(n(CCCN4CCOCC4)c(=O)c2cc1OC)-c1nc2c(cc1C3=O)OCO2	SK-N-MC	MTS		72 h	IC50	698 nM
CC1(C)CCC(CN2CCN(c3ccc(C(=O)NS(=O)(=O)c4ccc(NCC5CCOCC5)c([N+](=O)[O-])c4)c(Oc4cnc5[nH]ccc5c4)c3)CC2)=C(c2ccc(Cl)cc2)C1	MM.1R	ATP luminescence		48 h	IC50	7460 nM
COc1cc2c3c(n(CCCn4ccnc4)c(=O)c2cc1OC)-c1nc2c(cc1C3=O)OCO2	SK-N-MC	MTS		72 h	IC50	170 nM
CCN(CC)CCCC(C)Nc1ccnc2cc(Cl)ccc12 (stereo not drawn)	SH-SY5Y	resazurin			IC50	44000 nM
Nc1ccc(/C=C/C(=O)N2CCc3c(oc4c(-c5ccc(F)cc5)cc(-c5ccc(C(=O)N6CCC(F)(F)CC6)nn5)cc34)C2)cn1	Pan02	CCK-8		72 h	IC50	250 nM
C=CC(=O)NC1CCN(c2ncc3ncnc(Nc4ccc(Oc5ccc6c(c5)ncn6C)c(C)c4)c3n2)CC1	SNU668				EC50	34.9 nM
OC(c1cc(C(F)(F)F)nc2c(C(F)(F)F)cccc12)C1CCCCN1 (stereo not drawn)	SH-SY5Y	resazurin			IC50	8000 nM
O=C(C=Cc1ccccc1)Nc1cc(-c2ccnc(N3CCC(O)CC3)c2)ccn1	HCC1937	MTT		72 h	IC50	528 nM
